Laboratory results as given in ChEMBL document CHEMBL1926542, “Synthesis and in vitro antiproliferative evaluation of pyrimido[5,4-c]quinoline-4-(3H)-one derivatives” (Eur J Med Chem, 2012).

Assays:
Format in all cases: functional, cell-based
[1] = Antiproliferative activity against human CNE2 cells after 72 hrs by MTT assay; conditions: CNE-2, 72 h
How it was run: (§1)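 Cells in 10% fetal calf serum, RPMI 1640 for all lines except MCF-7 (DMEM). Log-phase cells seeded at 2×10⁴ cells/ml, 37 °C, 5% CO₂. Compounds added after 24 h, then 72 h at 37 °C. MTT (5 mg/ml saline stock) for 3 h, formazan dissolved in DMSO, A570 read (ref 655 nm). IC₅₀ from dose-response curves. Mean of three independent experiments.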

[2] = Antiproliferative activity against human GLC82 cells after 72 hrs by MTT assay; conditions: GLC82, 72 h; how it was run: as §1
[3] = system: MGC-803; assay: Antiproliferative activity against human MGC803 cells after 72 hrs by MTT assay; conditions: MGC-803, 72 h; how it was run: as §1
[4] = system: KB; assay: Antiproliferative activity against human KB cells after 72 hrs by MTT assay; how it was run: as §1
[5] = system: MDA-MB-453; assay: Antiproliferative activity against human MDA-MB-453 cells after 72 hrs by MTT assay; conditions: MDA-MB-453, 72 h; how it was run: as §1
[6] = system: MCF7; assay: Antiproliferative activity against human MCF7 cells after 72 hrs by MTT assay; conditions: MCF7, 72 h; how it was run: as §1

Compound	IC50 [1] [µM]	IC50 [2] [µM]	IC50 [3] [µM]	IC50 [4] [µM]	IC50 [5] [µM]	IC50 [6] [µM]
Cc1nc2ccccc2c2nc(Oc3ccc(Br)cc3)n(-c3ccc(Cl)cc3)c(=O)c12	28.7	> 50	15.3	29.5	26.6	35.7
CCCCn1cnc2c(c(C)nc3ccccc32)c1=O	> 50	> 50	> 50	> 50	> 50	> 50
Cc1nc2ccccc2c2nc(Nc3ccc(Cl)cc3)n(N)c(=O)c12	> 50	> 50	> 50	> 50	> 50	> 50
O=c1[nH]cc(F)c(=O)[nH]1 [FLUOROURACIL]	17.2	15.5	16.6	9.85	> 50	9.67
Cc1nc2ccccc2c2nc3n(-c4ccccc4)cnn3c(=O)c12	> 50	> 50	> 50	> 50	> 50	> 50
CCC(C)n1cnc2c(c(C)nc3ccccc32)c1=O (configuration not stated)	> 50	> 50	> 50	> 50	> 50	> 50
Cc1nc2ccccc2c2ncn(CCO)c(=O)c12	> 50	> 50	> 50	> 50	> 50	> 50
Cc1nc2ccccc2c2ncn(N)c(=O)c12	> 50	> 50	> 50	> 50	> 50	> 50
Cc1nc2ccccc2c2nc(Oc3ccc4c(c3)OCO4)n(-c3ccc(Cl)cc3)c(=O)c12	47.7	> 50	> 50	30.9	> 50	> 50
Cc1nc2ccccc2c2nc(Oc3ccc(Cl)cc3Cl)n(-c3ccccc3)c(=O)c12	42.9	> 50	> 50	22.8	> 50	> 50
Cc1nc2ccccc2c2nc(Oc3ccccc3Cl)n(-c3ccc(F)cc3)c(=O)c12	> 50	> 50	> 50	> 50	> 50	> 50
Cc1nc2ccccc2c2ncn(Cc3ccccc3)c(=O)c12	26.5	> 50	> 50	> 50	> 50	> 50
